According to ChEMBL document CHEMBL1221199, “Structure-guided development of affinity probes for tyrosine kinases using chemical genetics” (Nat Chem Biol, 2007):
Active and inactive are the calls of the source. The calls are words filed in the database; no cut-off is given here.

Assays:
[1] = Inhibition of c-src T338G mutant by radioactive phosphotransfer assay
Outline: (§1)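 Kinase-domain c-Src variants (T338G, S345C, T338G/S345C) were made by site-directed mutagenesis and expressed in E. coli BL21(DE3) co-transformed with YopH, GroEL and trigger factor. Protein was quantified by A280 and stored at −80 °C. Radioactive phosphotransfer assays were run in triplicate across a range of inhibitor concentrations.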

[2] = Inhibition of c-src T338G/S345C double mutant by radioactive phosphotransfer assay; outline: as §1
[3] = target: Tyrosine-protein kinase Fyn (Homo sapiens, UniProt P06241); assay: Inhibition of Fyn expressed in Escherichia coli C43 by radioactive phosphotransfer assay
[4] = target: Tyrosine-protein kinase Fyn (Homo sapiens, UniProt P06241, T342G); assay: Inhibition of Fyn T342G mutant expressed in Escherichia coli C43 by radioactive phosphotransfer assay
[5] = target: Tyrosine-protein kinase Fyn (Homo sapiens, UniProt P06241, S349C); assay: Inhibition of Fyn S349C mutant in expressed in Escherichia coli C43 by radioactive phosphotransfer assay
[6] = target: Tyrosine-protein kinase Fyn (Homo sapiens, UniProt P06241, S349C/T342G); assay: Inhibition of Fyn T342G/S349C double mutant expressed in Escherichia coli C43 by radioactive phosphotransfer assay
[7] = target: Proto-oncogene tyrosine-protein kinase Src (Gallus gallus) (UniProt P00523); assay: Inhibition of c-src in by radioactive phosphotransfer assay
[8] = target: T1, Epidermal growth factor receptor (Homo sapiens, UniProt P00533); assay: Inhibition of human recombinant EGFR expressed in baculovirus-infected Sf9 cells by radioactive phosphotransfer assay; assay type: cell-based
[9] = target: T1, Epidermal growth factor receptor; assay: Inhibition of […] EGFR3 phosphorylation transfected in mouse NIH/3T3 cells at 0.1 to 2 uM by radioactive phosphotransfer assay; assay type: cell-based; conditions: NIH3T3, in the assay text read “immunoblotting” for “radioactive phosphotransfer assay”
Outline: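 Mouse NIH-3T3 fibroblasts lacking detectable endogenous EGFR, retrovirally transduced with analog-sensitive EGFR-as3 and hygromycin-selected, then grown in DMEM/10% FBS. Inhibitor at 0.1, 1.0 or 2.0 µM (1.2% DMSO), with or without EGF 100 ng/ml for 30 min before harvest. Equal lysate protein run on SDS-PAGE; anti-phosphotyrosine (4G10) immunoblot detected by ECL, with EGFR blot alongside.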

[10] = target: T1, Epidermal growth factor receptor; assay: Inhibition of EGFR3 transfected in EGF-stimulated mouse NIH/3T3 cells assessed as reduction of receptor-mediated Akt phosphorylation at 0.037 to 1 uM by radioactive phosphotransfer assay; assay type: cell-based; conditions: NIH3T3, in the assay text read “immunoblotting” for “radioactive phosphotransfer assay”
Outline: (§2)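 Transduced 3T3:EGFR-as3 cells were serum-starved overnight in 0.5% FBS, then given three-fold inhibitor dilutions from 1 µM to 37 nM (1% DMSO) for 1.5 h. […] Protein-normalised lysates were separated by SDS-PAGE, fluorescence-scanned, then immunoblotted for downstream phosphorylation. Run in duplicate.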

[11] = target: T1, Epidermal growth factor receptor; assay: Inhibition of EGFR3 transfected in EGF-stimulated mouse NIH/3T3 cells assessed as reduction of receptor-mediated Erk1 phosphorylation at 0.037 to 1 uM by radioactive phosphotransfer assay; assay type: cell-based; conditions: NIH3T3, in the assay text read “immunoblotting” for “radioactive phosphotransfer assay”; outline: as §2
[12] = target: T1, Epidermal growth factor receptor; assay: Inhibition of EGFR3 transfected in EGF-stimulated mouse NIH/3T3 cells assessed as reduction of receptor-mediated Erk2 phosphorylation at 0.037 to 1 uM by radioactive phosphotransfer assay; assay type: cell-based; conditions: NIH3T3, in the assay text read “immunoblotting” for “radioactive phosphotransfer assay”; outline: as §2
[13] = target: T1, Epidermal growth factor receptor; conditions: NIH3T3; at 0.1 to 2 µM

Tyrosine-protein kinase Fyn (Homo sapiens, UniProt P06241), sequence (P06241 whole entry): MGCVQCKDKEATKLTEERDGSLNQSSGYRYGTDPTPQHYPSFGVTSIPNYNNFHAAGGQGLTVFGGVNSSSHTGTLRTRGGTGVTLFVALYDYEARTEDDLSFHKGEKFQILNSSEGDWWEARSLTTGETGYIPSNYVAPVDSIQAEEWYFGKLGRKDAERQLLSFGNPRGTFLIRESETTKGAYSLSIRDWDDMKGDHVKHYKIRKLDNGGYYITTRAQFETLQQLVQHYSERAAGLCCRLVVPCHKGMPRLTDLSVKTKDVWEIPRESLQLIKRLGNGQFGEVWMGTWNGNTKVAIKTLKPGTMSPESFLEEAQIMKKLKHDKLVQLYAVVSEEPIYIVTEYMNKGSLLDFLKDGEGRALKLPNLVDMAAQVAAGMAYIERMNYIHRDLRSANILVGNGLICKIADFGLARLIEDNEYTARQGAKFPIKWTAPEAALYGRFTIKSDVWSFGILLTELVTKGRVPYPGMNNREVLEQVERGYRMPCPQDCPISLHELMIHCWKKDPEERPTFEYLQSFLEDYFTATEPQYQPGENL
Tyrosine-protein kinase Fyn (Homo sapiens, UniProt P06241, T342G), sequence (P06241 2-537 T342G limits assumed): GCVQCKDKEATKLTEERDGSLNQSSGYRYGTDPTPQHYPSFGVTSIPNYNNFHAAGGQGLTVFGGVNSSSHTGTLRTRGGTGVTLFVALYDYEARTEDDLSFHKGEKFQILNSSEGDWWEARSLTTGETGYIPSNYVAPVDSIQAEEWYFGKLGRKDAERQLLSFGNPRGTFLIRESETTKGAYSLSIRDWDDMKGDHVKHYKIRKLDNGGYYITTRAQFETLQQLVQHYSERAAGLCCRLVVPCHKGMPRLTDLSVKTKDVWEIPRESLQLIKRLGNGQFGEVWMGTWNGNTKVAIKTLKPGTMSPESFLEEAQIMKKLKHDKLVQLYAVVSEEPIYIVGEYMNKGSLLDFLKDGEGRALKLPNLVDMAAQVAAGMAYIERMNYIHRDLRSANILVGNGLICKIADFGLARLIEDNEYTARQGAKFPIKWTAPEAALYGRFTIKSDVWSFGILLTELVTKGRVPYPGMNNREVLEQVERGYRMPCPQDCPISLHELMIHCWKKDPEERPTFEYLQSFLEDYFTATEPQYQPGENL
Tyrosine-protein kinase Fyn (Homo sapiens, UniProt P06241, S349C), sequence (P06241 2-537 S349C limits assumed): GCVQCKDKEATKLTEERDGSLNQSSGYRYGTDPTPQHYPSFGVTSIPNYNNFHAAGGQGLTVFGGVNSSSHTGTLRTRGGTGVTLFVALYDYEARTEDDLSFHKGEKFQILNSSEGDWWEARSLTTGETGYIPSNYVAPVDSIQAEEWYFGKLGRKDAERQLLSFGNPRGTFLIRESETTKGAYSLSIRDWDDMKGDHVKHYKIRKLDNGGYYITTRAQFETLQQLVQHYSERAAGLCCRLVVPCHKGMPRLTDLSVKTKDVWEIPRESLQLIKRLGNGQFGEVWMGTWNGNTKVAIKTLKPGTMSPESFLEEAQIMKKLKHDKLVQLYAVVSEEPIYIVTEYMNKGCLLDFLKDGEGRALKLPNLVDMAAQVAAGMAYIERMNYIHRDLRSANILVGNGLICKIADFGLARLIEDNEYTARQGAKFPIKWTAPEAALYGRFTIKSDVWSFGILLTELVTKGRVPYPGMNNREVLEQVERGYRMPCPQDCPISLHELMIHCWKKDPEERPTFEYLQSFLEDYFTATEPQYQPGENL
T1 sequence (P00533 whole entry): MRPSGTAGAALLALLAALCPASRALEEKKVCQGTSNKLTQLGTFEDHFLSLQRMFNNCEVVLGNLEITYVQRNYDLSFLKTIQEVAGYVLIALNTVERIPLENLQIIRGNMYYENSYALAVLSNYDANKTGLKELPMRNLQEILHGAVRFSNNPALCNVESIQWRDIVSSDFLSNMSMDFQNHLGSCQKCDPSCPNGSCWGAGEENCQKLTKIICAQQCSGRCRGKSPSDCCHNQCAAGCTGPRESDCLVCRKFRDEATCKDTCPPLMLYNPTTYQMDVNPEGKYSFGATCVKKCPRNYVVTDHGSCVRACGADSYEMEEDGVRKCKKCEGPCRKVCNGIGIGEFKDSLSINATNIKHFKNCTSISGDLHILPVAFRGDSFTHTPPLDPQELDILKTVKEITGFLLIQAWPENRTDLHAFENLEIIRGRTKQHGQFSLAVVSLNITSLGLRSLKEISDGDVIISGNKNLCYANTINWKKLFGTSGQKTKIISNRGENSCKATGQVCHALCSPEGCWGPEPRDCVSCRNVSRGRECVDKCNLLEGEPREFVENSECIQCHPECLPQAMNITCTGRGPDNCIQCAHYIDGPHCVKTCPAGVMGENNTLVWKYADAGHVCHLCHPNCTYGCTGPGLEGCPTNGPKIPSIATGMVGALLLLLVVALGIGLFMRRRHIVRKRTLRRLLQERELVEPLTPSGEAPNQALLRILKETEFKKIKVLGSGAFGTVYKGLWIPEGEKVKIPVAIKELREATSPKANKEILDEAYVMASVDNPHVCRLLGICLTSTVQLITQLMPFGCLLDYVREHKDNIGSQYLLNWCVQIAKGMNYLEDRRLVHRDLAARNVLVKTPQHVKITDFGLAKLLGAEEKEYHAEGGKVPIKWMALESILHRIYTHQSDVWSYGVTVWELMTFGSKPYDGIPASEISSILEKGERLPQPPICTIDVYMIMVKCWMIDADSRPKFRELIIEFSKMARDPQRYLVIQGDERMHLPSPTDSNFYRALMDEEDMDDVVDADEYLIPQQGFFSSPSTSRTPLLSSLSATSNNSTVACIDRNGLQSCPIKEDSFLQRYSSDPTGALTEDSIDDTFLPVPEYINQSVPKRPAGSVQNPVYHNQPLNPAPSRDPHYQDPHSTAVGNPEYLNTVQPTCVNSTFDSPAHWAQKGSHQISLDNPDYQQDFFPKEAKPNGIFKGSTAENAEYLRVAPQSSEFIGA
Tyrosine-protein kinase Fyn (Homo sapiens, UniProt P06241, S349C/T342G), sequence (P06241 2-537 T342G/S349C limits assumed): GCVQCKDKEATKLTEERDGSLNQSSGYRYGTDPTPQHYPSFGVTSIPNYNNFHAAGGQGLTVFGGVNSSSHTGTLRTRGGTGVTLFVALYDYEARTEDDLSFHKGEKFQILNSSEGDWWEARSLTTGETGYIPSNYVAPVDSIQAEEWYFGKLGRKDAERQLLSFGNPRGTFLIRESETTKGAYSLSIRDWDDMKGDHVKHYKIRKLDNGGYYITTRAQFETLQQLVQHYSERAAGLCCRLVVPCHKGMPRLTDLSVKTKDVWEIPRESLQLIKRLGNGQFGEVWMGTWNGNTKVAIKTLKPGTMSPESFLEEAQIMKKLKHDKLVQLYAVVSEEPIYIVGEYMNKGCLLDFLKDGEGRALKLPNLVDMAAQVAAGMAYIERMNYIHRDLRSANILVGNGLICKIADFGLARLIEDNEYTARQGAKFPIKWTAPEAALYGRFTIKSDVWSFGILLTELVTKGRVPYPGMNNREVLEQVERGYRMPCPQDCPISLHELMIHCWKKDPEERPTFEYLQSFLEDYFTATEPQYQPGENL

SMILES	IC50 [1]	IC50 [2]	IC50 [3]	IC50 [4]	IC50 [5]	IC50 [6]	IC50 [7]	IC50 [8]	inhibition [9]	inhibition [10]	inhibition [11]	inhibition [12]	inhibition [13]
C=CC(=O)Nc1ccc2ncnc(Nc3ccc(Br)cc3)c2c1	1740 nM	37 nM	> 300000 nM	4650 nM	34 nM	19 nM	> 27000 nM	–	–	–	–	–	–
C=CC(=O)Nc1ccc2ncnc(Nc3cccc(Br)c3)c2c1	173 nM	1 nM	> 300000 nM	420 nM	42 nM	1 nM	–	–	–	–	–	–	–
CCC(=O)Nc1ccc2ncnc(Nc3ccc(C(C)(C)C)cc3)c2c1	218 nM	254 nM	> 300000 nM	1500 nM	> 300000 nM	540 nM	> 27000 nM	–	–	–	–	–	–
C=CC(=O)Nc1ccc2ncnc(Nc3ccc(C(C)C)cc3)c2c1	357 nM	16 nM	> 300000 nM	2200 nM	340 nM	32 nM	> 27000 nM	–	–	–	–	–	–
C=CC(=O)Nc1ccc2ncnc(Nc3cccc4ccccc34)c2c1	1270 nM	27 nM	16300 nM	2100 nM	670 nM	30 nM	16300 nM	–	–	–	–	–	–
C=CC(=O)Nc1ccc2ncnc(Nc3ccc4ccccc4c3)c2c1	1360 nM	13 nM	18100 nM	1800 nM	32 nM	3 nM	> 27000 nM	–	–	–	–	–	–
C=CC(=O)Nc1ccc2ncnc(Nc3ccc(-c4ccccc4)cc3)c2c1	374 nM	13 nM	> 300000 nM	9700 nM	760 nM	107 nM	> 27000 nM	–	–	–	–	–	–

The remaining compounds from weak to strong by IC50 [1], led by results:

IC50 [1]	IC50 [2]	IC50 [3]	IC50 [4]	IC50 [5]	IC50 [6]	IC50 [7]	IC50 [8]	inhibition [9]	inhibition [10]	inhibition [11]	inhibition [12]	inhibition [13]	SMILES
1570 nM	20 nM	3700 nM	1100 nM	5 nM	6 nM	> 27000 nM	< 1 nM	–	–	–	–	–	C=CC(=O)Nc1ccc2ncnc(Nc3ccccc3)c2c1
551 nM	109 nM	40000 nM	3800 nM	1400 nM	88 nM	> 27000 nM	–	–	–	–	–	–	C=CC(=O)Nc1ccc2ncnc(NCCc3ccccc3)c2c1
187 nM	5 nM	> 300000 nM	900 nM	8400 nM	24 nM	> 27000 nM	689 nM	Active	Active	Active	Active	inactive	C=CC(=O)Nc1ccc2ncnc(Nc3ccc(C(C)(C)C)cc3)c2c1
123 nM	24 nM	32000 nM	1500 nM	1700 nM	150 nM	> 27000 nM	–	–	–	–	–	–	C=CC(=O)Nc1ccc2ncnc(NCc3cccc4ccccc34)c2c1
